Bioassay records from PubChem.
Compounds with a hit are over-represented: about 2.9% of the library has one in this group of screens.
Apaf1 inhib – blocks human Apaf-1 apoptosome activity; O14727; reconstituted apoptosome caspase-3 activity, DEVD-Rh110 fluorescence; inhibition, % at 20 µM; 330,000 tested, 0.71% active; AID 489030; active = inhibition of at least 40% at 20 µM
Target sequence (O14727 whole entry, looked up): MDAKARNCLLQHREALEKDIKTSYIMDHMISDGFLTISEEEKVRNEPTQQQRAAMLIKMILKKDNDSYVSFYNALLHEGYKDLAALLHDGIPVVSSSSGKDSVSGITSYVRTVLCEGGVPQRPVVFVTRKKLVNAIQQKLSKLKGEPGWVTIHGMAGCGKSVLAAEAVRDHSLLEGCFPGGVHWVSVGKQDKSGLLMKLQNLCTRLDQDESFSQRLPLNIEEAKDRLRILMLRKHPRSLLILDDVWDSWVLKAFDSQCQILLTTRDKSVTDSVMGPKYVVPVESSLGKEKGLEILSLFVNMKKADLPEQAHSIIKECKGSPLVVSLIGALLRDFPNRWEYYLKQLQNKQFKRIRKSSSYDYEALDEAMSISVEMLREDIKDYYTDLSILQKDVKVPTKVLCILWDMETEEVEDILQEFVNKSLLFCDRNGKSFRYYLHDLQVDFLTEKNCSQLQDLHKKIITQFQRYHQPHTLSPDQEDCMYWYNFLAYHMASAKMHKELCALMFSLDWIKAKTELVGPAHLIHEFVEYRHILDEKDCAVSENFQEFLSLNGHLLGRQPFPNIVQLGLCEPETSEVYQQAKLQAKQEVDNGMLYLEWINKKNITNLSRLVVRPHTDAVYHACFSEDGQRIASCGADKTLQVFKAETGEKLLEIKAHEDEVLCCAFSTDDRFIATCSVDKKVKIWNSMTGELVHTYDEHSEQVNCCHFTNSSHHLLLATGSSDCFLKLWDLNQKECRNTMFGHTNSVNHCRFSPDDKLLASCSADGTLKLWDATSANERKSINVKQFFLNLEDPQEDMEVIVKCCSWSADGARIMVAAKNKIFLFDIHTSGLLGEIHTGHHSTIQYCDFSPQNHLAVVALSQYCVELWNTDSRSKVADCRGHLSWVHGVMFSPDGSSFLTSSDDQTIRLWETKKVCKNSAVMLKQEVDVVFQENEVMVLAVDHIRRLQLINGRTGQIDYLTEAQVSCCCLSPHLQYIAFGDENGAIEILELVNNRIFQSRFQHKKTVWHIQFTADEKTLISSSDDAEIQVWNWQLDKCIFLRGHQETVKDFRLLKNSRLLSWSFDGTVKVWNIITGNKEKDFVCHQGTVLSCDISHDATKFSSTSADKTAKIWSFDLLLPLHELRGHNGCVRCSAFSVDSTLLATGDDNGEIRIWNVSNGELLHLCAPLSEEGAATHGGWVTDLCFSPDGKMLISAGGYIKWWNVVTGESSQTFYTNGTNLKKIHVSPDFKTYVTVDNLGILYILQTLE
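Material: reconstituted apoptosome with Apaf-1, cytochrome c, caspase-9, procaspase-3, dATP. Technique: Rh110 fluorescence intensity. Buffer or medium: pH 7.5 Hepes buffer with CHAPS, BSA, DTT. Times: 30 min plus 50 min, RT.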
MEKK2 WT-MEK5 – raises or lowers MEK5 binding to wildtype human MEKK2 PB1 domain; binding response (% of control), % at 10 µM; bead flow cytometry, Alexa488-MEK5 binding to MEKK2 WT; actives lie on both sides; Q9Y2U5; 290,000 tested, 1.1% active; in the data active = binding response below about 67% or above about 130%; inconclusive = no clear call, values can overlap the other calls; inactive = in between
UBC13 polyUb – human UBC13 polyubiquitination inhibition; inhibition, % at 20 µM; 330,000 tested, 0.47% active; P61088; UBC13 polyubiquitin chain formation, TR-FRET; AID 485273; in the data active = inhibition above about 45%, passing the limit was not always enough; inconclusive = no clear call, values can overlap the other calls
MEKK2mut PB1 HTS – signal of MEK5 binding to mutant human MEKK2 PB1 domain. bead flow cytometry, Alexa488-MEK5 binding to MEKK2 mutant. percent response, % at 10 µM. 290,000 tested, 0.35% active. AID 1530; in the data active = percent response above about 24%, passing the limit was not always enough
MEKK3 PB1 HTS – raises or lowers MEK5 binding to the human MEKK3 PB1 domain; Q99759; bead-based flow cytometry, Alexa488-MEK5 binding to MEKK3; actives lie on both sides; 0 = blocked by unlabeled MEK5, 100 = vehicle; binding response (% of control), % at 10 µM; 290,000 tested, 1.4% active; AID 1529;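 active = binding response more than 3 SD above or below the average of its plate-row segment, actives on both sides; inconclusive = wells at one plate position flagged as instrument error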;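 note: Alexa488 bead fluorescence after subtracting the streptavidin-only scavenger bead signal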
Apaf-1 inh conf2 – confirmation of Apaf-1 inhibitors. reconstituted apoptosome, caspase-3 DEVD-Rh110 fluorescence. inhibition, % at 20 µM. shares compounds with Apaf1 inhib. 1,800 tested, 25% active;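 active = mean inhibition of at least 40% at 20 µM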
Rh110 quench – Rh110 signal interference in Apaf-1 inhibitor counter-screen; shares compounds with Apaf1 inhib; Rh110 fluorescence interference, quenched caspase reaction; activation (fluorescence interference), % at 20 µM; 1,800 tested, under 10 active; AID 504615;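 active = signal rise of 40% or more at 20 µM, treated as a fluorescence artifact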
Apaf1 inh interf – Apaf-1 inhibitor counter-screen fluorescence artifact; shares compounds with Apaf1 inhib; fluorescence interference counterscreen, Apaf-1 assay format; IC50, µM; 460 tested, under 10 active; call rule not given here
Numbers stand for hits; - = inactive; ? = inconclusive; . = not tested or not shown.

SMILES | Apaf1 inhib | MEKK2 WT-MEK5 | UBC13 polyUb | MEKK2mut PB1 HTS | MEKK3 PB1 HTS | Apaf-1 inh conf2 | Rh110 quench | others
Cc1cc(NS(=O)(=O)c2ccc(NC(=O)CCCOc3cccc(C)c3C)cc2)no1 | - | - | - | - | - | . | .
CCN(CC)c1nc(-c2ccc(C(=O)NN)cc2)nc(-c2ccc(C(=O)NN)cc2)n1 | - | - | - | - | - | . | .
O=C(Nc1ccc(Cl)cc1)C1C2C=CC3(O2)C1C(=O)N(CCCN1CCCCC1)C3C(=O)NC1CCCCC1 (centres undefined) | - | - | - | - | - | . | .
CC(C)(C)c1cc(C(=O)N/N=C/c2ccc(-c3ccccc3[N+](=O)[O-])o2)n[nH]1 | 41.9 | - | - | - | - | - | -
O=C(CSc1nc(=O)n2ccccc2n1)NCc1ccccc1Cl | 48 | . | - | . | . | - | -
COc1ccc2[nH]c3c(c2c1)CCN1C(=O)C(CC(=O)NC(C)(C)C)C[C@H](C(=O)N2CCOCC2)[C@@]31CCC1CCCC1 (some centres undefined) | - | . | . | . | . | . | .
O=C(NCc1cccs1)C1CCN(S(=O)(=O)c2ccccc2F)CC1 | - | - | - | - | - | . | .
CC1=NN(c2ccccc2)C(=O)C1 | 41 | - | - | - | - | - | -
O=C(/C=C/c1ccc(-c2ccccc2[N+](=O)[O-])o1)c1ccc(Br)cc1 | 48.8 | - | - | - | - | - | -
COc1cc(C(=O)NC(=S)Nc2ccc(N3CCCC3)cc2)cc(OC)c1OC | - | - | - | - | - | . | .
Nc1c(C(=O)NCc2ccc3c(c2)OCO3)c2nc3ccccc3nc2n1CCCN1CCOCC1 | 90.3 | - | - | - | - | 44.1 | - | Apaf1 inh interf=-
Cc1noc(C)c1C(=O)OCC(=O)NC(=O)NC12CC3CC(CC(C3)C1)C2 | - | - | - | - | - | . | .
COc1ccc(C(CNC(=O)c2cccc(S(=O)(=O)Nc3ccccc3OC)c2)N2CCCC2)cc1 (centres undefined) | - | . | - | . | . | . | .
Cc1ccccc1/C=N/Nc1nc2ccccc2c(=O)n1O | - | - | - | - | - | . | .
Cc1cccc(C2c3[nH]c4ccccc4c3CCN2C(=O)c2noc3c2CCCC3)n1 (centres undefined) | - | - | - | - | - | . | .
CCCCNc1c(-c2ccc(OC)c(SC(C)CC)c2)nc2cc(C)ccn12 (centres undefined) | 48.9 | . | - | . | . | - | -
CCOC(=O)N1CCc2c(sc3c2C(=O)NC(c2ccccc2)N3)C1 (centres undefined) | 81.1 | . | - | . | . | - | -
CC(=O)Nc1ccc(NC2=C/C(=N/S(=O)(=O)c3cccs3)c3ccccc3C2=O)cc1 | 90.0 | - | - | - | - | 94.4 | - | Apaf1 inh interf=-
O=C1C2=C(c3ccccc31)[N+](=O)[C@@H]1CCCC[C@@H]1N2[O-] | 75 | - | - | - | - | 66 | - | Apaf1 inh interf=-
CCCCCCSc1cc(-c2nc3ccc(C)cn3c2NCCCC)ccc1OC | 46.2 | . | - | . | . | - | -
O=C(CSc1nnc(-c2ccc(F)cc2)n1CC1CCCO1)NCc1ccco1 (centres undefined) | 54 | - | - | - | - | - | -
Cc1cc(C)c(C(N)=O)c(Nc2cccc3ccccc23)n1 | 96.2 | - | - | - | - | - | -
COc1ccc(/C=C/C(=O)N[C@H](C(=O)O)C(C)C)cc1 | - | - | - | - | - | . | .
O=C(CC1Nc2ccccc2NC1=O)c1ccccc1 (centres undefined) | - | - | - | - | - | . | .
CCCCCCSc1ccc(-c2nc3cnccn3c2NCCCC)cc1 | 55.9 | . | - | . | . | - | -
SMILES | Apaf1 inhib | MEKK2 WT-MEK5 | UBC13 polyUb | MEKK2mut PB1 HTS | MEKK3 PB1 HTS | Apaf-1 inh conf2 | Rh110 quench | others
COc1ccc(/C=C2\N=C3CCCCCN3C2=O)cc1OC | - | - | - | - | - | . | .
Cc1cccc(NC(=S)N2CCC(NC(=O)c3ccco3)CC2)c1 | - | - | - | - | - | . | .
CCOc1cccc(N(C(=O)C2COc3ccccc3O2)C(C(=O)NC2CCCCC2)c2ccc(O)cc2)c1 (centres undefined) | 47 | - | - | - | - | - | -
COc1ccc(C(CNC(=O)c2cccc(NS(=O)(=O)c3ccc(C)c(F)c3)c2)N(C)C)cc1 (centres undefined) | 52.3 | . | - | . | . | - | -
CC1(C)C=C2C(=NN(c3ccccc3)C(N)=C2C#N)CO1 | 47 | - | - | - | - | 98 | - | Apaf1 inh interf=-
CCC(=O)N(c1ccc(C(=O)O)cc1)c1nc(-c2ccc(OC)cc2)c(C)s1 | - | - | - | - | - | . | .
COc1cc2cc(NC(C)=O)cc(NCc3ccccc3)c2cc1OC | 87.6 | - | - | - | - | - | - | Apaf1 inh interf=-
COC(=O)c1ccccc1-c1ccc(C(c2c(C)[nH][nH]c2=O)c2c(C)[nH][nH]c2=O)o1 | 79 | - | - | - | - | - | -
Nc1c(C(=O)NCCN2CCOCC2)c2nc3ccccc3nc2n1-c1ccc2c(c1)OCO2 | - | - | - | - | - | . | .
Oc1c(Br)cc(Br)cc1C=Nc1cccc2ncccc12 | 97 | . | - | . | . | 56 | - | Apaf1 inh interf=-
Cc1ccc(N(C)S(=O)(=O)c2cccc(C(=O)Nc3ccc(C)cn3)c2)cc1 | 45 | . | - | . | . | - | -
Nc1c(C(=O)NCCN2CCOCC2)c2nc3ccccc3nc2n1CCc1ccccc1F | 43.3 | - | - | - | - | - | -
Cc1ccccc1NC1=C/C(=N\S(=O)(=O)c2cccs2)c2ccccc2C1=O | 97.0 | - | - | - | - | 98.8 | - | Apaf1 inh interf=-
CCCCCCC(=O)NNC(=O)CC(=O)Nc1ccccc1C(=O)O | - | - | - | - | - | . | .
COC(=O)C[C@H]1c2cc(C(F)(F)F)ccc2S(=O)(=O)N1Cc1ccccc1OC | - | - | - | - | - | . | .
COC(=O)c1cccc(NC(=O)CSc2nncn2-c2ccccn2)c1 | - | - | - | - | - | . | .
Cc1ccc(-c2nn3c(C)nnc3c3ccccc23)cc1S(=O)(=O)NCc1ccccc1 | 48 | - | - | - | - | 72 | - | Apaf1 inh interf=-
CCc1c(O)nc(SCC(=O)N2CCc3cc(OC)c(OC)cc3[C@@H]2C)[nH]c1=O | - | - | - | - | - | . | .
CCOc1ccc(C(c2c(C)[nH][nH]c2=O)c2c(C)[nH][nH]c2=O)cc1OC | - | - | - | - | - | . | .
NC(=O)CC(NC(=O)c1cccc(Br)c1)c1ccc(N2CCCCCC2)c([N+](=O)[O-])c1 (centres undefined) | - | - | - | - | - | . | .
CCOc1ccc(/C=N/NC(=O)C2(O)c3ccccc3-c3ccccc32)cc1 | - | - | - | - | - | . | .
Oc1ccc(C=Nc2cccc3ccccc23)c(O)c1 | 81 | - | - | - | - | - | -
N#Cc1c(NC(=O)c2ccc(Br)o2)n(-c2ccccc2)c2nc3ccccc3nc12 | 96 | - | - | - | - | 87 | - | Apaf1 inh interf=-
COC(=O)C1(O)CC(C(C)C)=NN1C(=O)c1ccccc1 (centres undefined) | - | - | - | - | - | . | .
CCC(=O)N(C1=C(NC)C(=O)c2ccccc2C1=O)C(C)C | 68.6 | - | - | - | - | 49.2 | - | Apaf1 inh interf=-
O=c1[nH]c(N2CCOCC2)cc2ccccc12 | 93 | - | - | - | - | 74 | - | Apaf1 inh interf=-
